In assay [1] the test system is Aorta. Put plainly: Vasorelaxant activity on Wistar rat aorta ring assessed as inhibition of phenylephrine-induced contraction at 100 uM in absence of endothelium. It is filed as functional. Also noted: scale not given: the % may be the effect or the level left.
The nature of assay [2]: Antioxidant activity against iodophenol-induced chemiluminescence by horseradish peroxidase/perborate/luminol system. It is filed as functional. In a few lines:
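Total antioxidant capacity read by enhanced chemiluminescence. Reagent was assay buffer plus tablets A and B, which supply luminol, p-iodophenol enhancer and perborate oxidant. Values come from a Trolox standard curve (Trolox 20 μg mL⁻¹ in H2O) and are reported as mM Trolox equivalent; n=3.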

Assay [3] is described as follows: Antioxidant activity assessed as ABTS radical scavenging activity after 1 min by TEAC method.
For assay [4], the system named is Aorta. Put plainly: Vasorelaxant activity on Wistar rat aorta ring assessed as inhibition of phenylephrine-induced contraction at 100 uM in presence of endothelium. It is filed as functional. Also noted: scale not given: the % may be the effect or the level left.

`COc1cc([C@H]2OC[C@]3(O)[C@@H](c4ccc(O)c(OC)c4)OC[C@]23O)ccc1O` [PRINSEPIOL]: the Activity with Aorta [1] is 5.3%; in assay [2], 6.7 mM; in assay [3], 5.33 mM; in the assay with Aorta [4], 29.3%.
On the same counts, the results for `COc1cc([C@H]2OC[C@@H]3[C@@H](c4ccc(O[C@@H]5O[C@H](CO)[C@@H](O)[C@H](O)[C@H]5O)c(OC)c4)OC[C@]23O)ccc1O` are 1.7%, 1.44 mM, 2.51 mM and 2.5%.
Consider `COc1cc([C@H]2OC[C@]3(O)[C@@H](c4ccc(O)c(OC)c4)OC[C@H]23)ccc1O`, for which the Activity with Aorta [1] was found to be 29%; in assay [2] it was 6.31 mM; in assay [3], 5.1 mM; in the assay on Aorta [4], 24.4%.
Consider `C[C@@H]1O[C@@H](O[C@@H]2[C@@H](O)[C@H](OCCc3ccc(O)c(O)c3)O[C@H](CO)[C@H]2OC(=O)/C=C/c2ccc(O)c(O)c2)[C@H](O)[C@H](O)[C@H]1O`, for which the Activity in assay [2] stood at 8.2 mM; in assay [3] it was 5.3 mM.
Turning to `COc1cc([C@H]2OC[C@]3(O)[C@@H](c4ccc(O[C@@H]5O[C@H](CO)[C@@H](O)[C@H](O)[C@H]5O)c(OC)c4)OC[C@]23O)ccc1O`, the Activity amounted to 0% in the assay with Aorta [1], 1.84 mM in assay [2], 2.92 mM in assay [3] and 20.4% with Aorta [4].
